# Laboratory results published in the EternaBench riboswitch data.
# Test system: MS2 coat protein
# Test: apparent Kd, MS2 coat protein; higher = weaker binding; RNA-MaP array; FMN 200 µM where present
# Method in brief: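 Designs were transcribed by stalled E. coli RNA polymerase on Illumina sequencing-chip clusters. They were titrated with SNAP-549-labelled MS2 coat protein from 0.7 or 1.5 nM, doubling to 3 µM, without and then with constant ligand. Buffer: 100 mM Tris-HCl pH 7.5, 80 mM KCl, 4 mM MgCl2, BSA, DTT, yeast tRNA, Tween-20. Green signal was normalised to red-channel RNA signal and control-cluster median Fmax. Apparent Kd is the median of filtered per-cluster binding-curve fits.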
# [1] = designed as: ON switch for flavin mononucleotide, no ligand
# [2] = ligand present: flavin mononucleotide, designed as: ON switch for flavin mononucleotide
# [3] = designed as: OFF switch for flavin mononucleotide, no ligand
# [4] = ligand present: flavin mononucleotide, designed as: OFF switch for flavin mononucleotide
sequence,measurement,setting,value
GCCAUCGCAUGAGGAUAUGCUCCCGUUUCGGGAGCAGAAGGCAUGUCAUAAGACAUGAGGAUCACCCAUGUAGUUUAGAUGGCA,apparent Kd,[1],234 nM
same,apparent Kd,[2],11.1 nM
GUGGUCAGACAUGAGGAUCACCCAUGUGGAAUAAAUAAGGAGAAGGAUAUCGAAUAUAGGAUAUACGAGAAGGUCUGGUUGGUG,apparent Kd,[1],77.3 nM
same,apparent Kd,[2],83.1 nM
CAUCUCCCUUUUACAUGAGGAUCACCCAUGUUUUCAUAUUGAGAGGAUAUCGUAUUUGGAAACAUCGAGAAGGCUCAUUUGUAU,apparent Kd,[1],536 nM
same,apparent Kd,[2],175 nM
UUGACAUUCAAGAAGGGUCACUCUACAUGAGGAUCACCCAUGUCUAUGGACAGGAUAUUGAUCGUCACCUGGUUAGCUUUCGGU,apparent Kd,[1],770 nM
same,apparent Kd,[2],19 nM
CGCUAGGAUGGGUCUAAUGGACCUCAGGAUAUGCUUGUACAUGAGGAUCACCCAUGUAAUAUUGUGCAGAAGGGAGGAUCCACG,apparent Kd,[1],18.9 nM
same,apparent Kd,[2],6.56 nM
GUUUGUUUUUAGAAGGUGCCGGCGAGAGCCGCAACAUGAGGAUCACCCAUGUGUCGGUGACGACGCAAGGAUAUGGAGGUGGAU,apparent Kd,[1],127 nM
same,apparent Kd,[2],77.8 nM
UUUUUGUCAGGAUAUCGUUAAUUUAAUUGUUUGUAUUAGUUCGAGAAGGGACAUGAGGAUCACCCAUGUUUUUU,apparent Kd,[3],23.9 nM
same,apparent Kd,[4],39.6 nM
AGAAACUACGAGAAGGACAUAUGAUUCUUCAGAUACAUGAGGAUCACCCAUGUAGGAUAUCGUAGUUUCAGGAUCGUGAGAUCA,apparent Kd,[3],14 nM
same,apparent Kd,[4],97.7 nM
CAAUUACAUGAGGAUCACCCAUGUCAGGAUAUGCGAAUUACCAGAUGAAACUUAAUAAGCAGAAGGGACUACAA,apparent Kd,[3],36.3 nM
same,apparent Kd,[4],49.6 nM
GUCAGCUCGUGAGGAUAUACAACACUGCUUCGGCAGUGUAUUAAGAUCACAUGAGGAUCACCCAUGUAGAAGGCACUAGCUGAU,apparent Kd,[3],13.9 nM
same,apparent Kd,[4],256 nM
AUACACUAAGUGAGGAUAUCGAUUUCUUUAAGGAUCGAGAAGGCACAUGAGGAUCACCCAUGUUUGACGUGAAU,apparent Kd,[3],34.4 nM
same,apparent Kd,[4],75.8 nM
UGAUGACCUGUACCUAGUUGGUGACAUGAGGAUCACCCAUGUCAGGAUAUCGGGUUUGAAAACAACGAGAAGGGACAACGGGCG,apparent Kd,[3],12.6 nM
same,apparent Kd,[4],13 nM
GUAGCUAUCGGAGGAUAUUCAUACCGGAAACGGACAUGAGGAUCACCCAUGUGUCGAAAGCCUUGGGAGAAGGUCGAUAGCUAC,apparent Kd,[1],260 nM
same,apparent Kd,[2],87.4 nM
CUAUUGGUAACAGGAUAUAUGAGUCCUACAUGAGGAUCACCCAUGUAGGUGAUCAAACAUGAUUAGUAGAAGGGUUACCAAUAG,apparent Kd,[1],40.9 nM
same,apparent Kd,[2],8.8 nM
GAAACCUAGUCAGGAUAUCGGGCAAUAAUUGCACGAGAAGGGACAUGAGGAUCACCCAUGUACACCUCUGGUGAGUCUCGCAGG,apparent Kd,[3],24.4 nM
same,apparent Kd,[4],73.6 nM
AUGUAGAACGUAGGAUAUCAAUGAGGAUCACCCUGAGAAGGACGUGAGGACAUGAGGAUCACCCAUGUGGAUCACCCAUGUCAU,apparent Kd,[3],160 nM
same,apparent Kd,[4],134 nM
UUUUCUUUUGUGAGGAUAUACUUGUUUUUUUUUUUGUAGAAGGCACAUGAGGAUCACCCAUGUACUCUUUCCUG,apparent Kd,[3],19.7 nM
same,apparent Kd,[4],22.6 nM
AUUUGUAACCAGAAGGACAUGAGGAUCACCCAUGUAGGAUAUGGGCUUCUCAGGGCUGAGGAGUGAUCCCACAGGGACUUACGG,apparent Kd,[1],117 nM
same,apparent Kd,[2],18 nM
AAGUCGAGUGUGAGGAUAUUGACCGGACGACCCAUCGAGAAGGCACAUGAGGAUCACCCAUGUGAUUCAGCUCA,apparent Kd,[3],17 nM
same,apparent Kd,[4],23 nM
AUUAAACAUGAGGAUCACCCAUGUAAUAAUAUGGGAGGAUAUGCGAAUUUAAUUAUUUAAGCAGAAGGCCUAAUUA,apparent Kd,[1],63 nM
same,apparent Kd,[2],19.2 nM
GGAGCUCCUGACAUGAGGAUCACCCAUGUUCACUUAUUAAAUCAGGAUAUCGUCUCGAAACGAGACGAGAAGGGAUAUGCUCCU,apparent Kd,[1],7.67 nM
same,apparent Kd,[2],7.01 nM
GUCCUUAACAAGGAUAUCGGGCGGGUUUUUGUUUGAGAAGGUGUGACAUGAGGAUCACCCAUGUGGCGCGUGGG,apparent Kd,[3],355 nM
same,apparent Kd,[4],383 nM
GAUCAACAUGAGGAUCACCCAUGUGAGGAUAUGAUACUAUGUACUUCGGUACAUAGUAUCAGAAGGCAUGUGGA,apparent Kd,[3],158 nM
same,apparent Kd,[4],39.4 nM
UCUGAUAUUCCCGUGCCUCCAACACAGGAUAUCCGUCACAACAUGAGGAUCACCCAUGUCCGGGAGGAGAAGGGUGUGGAGAGU,apparent Kd,[1],91.3 nM
same,apparent Kd,[2],21.5 nM
CCAGAGACAUAAGGAUAUCGAGUGGAUAACACUCGAGAAGGUAUGUGAAAACAUGAGGAUCACCCAUGUGAUCAAUACUCUGGA,apparent Kd,[1],20.1 nM
same,apparent Kd,[2],20.4 nM
CUAUAGAUAUCAGGAUAUCUAUUUCCUACAUGAGGAUCACCCAUGUAGAUGAUCACCCAUGUAAAGGAGAAGGGAUAUCUAUAG,apparent Kd,[1],361 nM
same,apparent Kd,[2],169 nM
UGUAACCAAGGAUAUACAUGAGGAUCACCCAUGUAAUGUAGUAUAGUGUGUGUGAGGUGUAGAAGGAGGGAUGU,apparent Kd,[3],76.3 nM
same,apparent Kd,[4],73.6 nM
CGGUACUGAGGAUAUACAUGAGGAUCACCCAUGUGUUCCAGCUAGCGUACUGGCAUUUGUAGAAGGCGGUGCUG,apparent Kd,[3],16.8 nM
same,apparent Kd,[4],48 nM
CGGGCGGGAGGAUAUGCGUGGAUUGUUCUCGUAUGGUGUCUACAUGAGGAUCACCCAUGUAGAAGGCUUGUUUG,apparent Kd,[3],14.1 nM
same,apparent Kd,[4],16.7 nM
AACAAUAAGGAGGAUAUCGUAUCGGAAACGAUACGAGAAGGCUUAACAUGAGGAUCACCCAUGUUCCUCAAUAA,apparent Kd,[3],31.6 nM
same,apparent Kd,[4],60 nM
GUCCGGCGUGUAGGAUAUGGAUCCGAUUAGGAUCCAGAAGGACAUGAGGAUCACCCAUGUACAUGUAAACAGUCAUCACCGGAC,apparent Kd,[3],6.4 nM
same,apparent Kd,[4],7.41 nM
AUAAAACAUGAGGAUCACCCAUGUCAACAAAAUCGAGGAUAUGGACAGACUUCGGUCUGUCCAGAAGGCGAAUAAU,apparent Kd,[1],13.7 nM
same,apparent Kd,[2],14.6 nM
CAAUUUAGCGAGAAGGAGCGCCCGUAGGUACAUGAGGAUCACCCAUGUCCUUUGUGCUCUACGCGCUAGGAUAUCGAGAAACAG,apparent Kd,[3],13.5 nM
same,apparent Kd,[4],98.7 nM
CAUGUCUGAGGAUAUCGUUUUUUGUACAUGAGGAUCACCCAUGUCCUAUUUUUUAUAUUACGAGAAGGCAGUGGAU,apparent Kd,[3],36.4 nM
same,apparent Kd,[4],22.2 nM
CUGUGGGCCAUAGGAUAUGCGCAGAAUUAGCAAGCAGAAGGGUGGAUCGUACAAUAAUAACUACAUGAGGAUCACCCAUGUGCU,apparent Kd,[1],360 nM
same,apparent Kd,[2],39.6 nM
GUAGUGUAUGUAGGAUAUGCGAAGCAAAGCUUCGCAGAAGGACAUGAGGAUCACCCAUGUAUUGCAGCCUGCAAUCAGGCUGCU,apparent Kd,[3],42.2 nM
same,apparent Kd,[4],184 nM
GGAUAGGACAGAGGAUAUACGUGCUAGAGAUAGUAGCAAAAUUUCCUCACAUGAGGAUCACCCAUGUAGAAGGCUGUCCUAUCG,apparent Kd,[3],19.6 nM
same,apparent Kd,[4],365 nM
AAAAACAGAGGAUAUACAAAAUUAUGACGAAAGUCAUAAAAACAUGAGGAUCACCCAUGUAGAAGGCUGGAAAA,apparent Kd,[3],30.4 nM
same,apparent Kd,[4],28.9 nM
GGUUGGCGAGGAUAUACAUGAGGAUCACCCAUGUGGUCCUAAGAUAAAAUAGACCUUUGUAGAAGGCGCGGGUC,apparent Kd,[3],136 nM
same,apparent Kd,[4],122 nM
AUAAAAGUGACAUGAGGAUCACCCAUGUGAAUUAGUAGUAGCAGAAGGCACGUGGGAAGACCAAGUGAGGAUAUGUAACUUUAG,apparent Kd,[1],625 nM
same,apparent Kd,[2],59.2 nM
AUAUAAUAUCAGGAUAUGACUAGCUGCGGCUAGUCAGAAGGGAUGACAUGAGGAUCACCCAUGUGAUCAUAUAU,apparent Kd,[3],33.2 nM
same,apparent Kd,[4],151 nM
UGUCAGAUGGUAGGAUAUUCAUAUCGAGUGACCCUUUCAUAACAUGAGGAUCACCCAUGUCGGUGGGAGAAGGGCCGUAUGGUG,apparent Kd,[3],29.8 nM
same,apparent Kd,[4],30.3 nM
ACGCGUUGGGAGAAGGUACUUUAAUUAGGUUACACAUGAGGAUCACCCAUGUAAGGAUAUCCCAUCGUGUAAUAUUAUACAGCA,apparent Kd,[3],8.06 nM
same,apparent Kd,[4],7.39 nM
AGUUAAUAUCGAGGAUAUCCUCAUAAACAUGAGGAUCACCCAUGUAGAAUGGGAGAAGGCGAUAUUAACAGCAUGUUACAUGCA,apparent Kd,[1],210 nM
same,apparent Kd,[2],114 nM
AAAGGACGAGGAUAUACAUGAGGAUCACCCAUGUAAAAAGCAUAAUAAAAUAACUUAUGUAGAAGGCGUCCAAA,apparent Kd,[3],21.9 nM
same,apparent Kd,[4],108 nM
AUUAGGUAAGGAUAUACAUGAGGAUCACCCAUGUAGGUUAACGCAACCGGGUCCGGCUGUAGAAGGUGCAACGU,apparent Kd,[3],32.5 nM
same,apparent Kd,[4],32.6 nM
UUAAAUCAUGUAGGAUAUGCAUGGCGAAGCUACGCAGAAGGACAUGAGGAUCACCCAUGUUAUACCUACCCAGUUCGGUGGGAA,apparent Kd,[3],81 nM
same,apparent Kd,[4],241 nM
AGACAUACUCAAGGAUAUCGUCGUACAUGAGGAUCACCCAUGUCGCACUUCUAAAGAGAAGUUGGCGAGAAGGUGAGGUUCGUU,apparent Kd,[1],18.8 nM
same,apparent Kd,[2],7.76 nM
GUAGUGUAUGUAGGAUAUGUGAAGGAAACCUUUACAGAAGGACAUGAGGAUCACCCAUGUAUUACAGUCAGCAAUCUGACUGUU,apparent Kd,[3],28.4 nM
same,apparent Kd,[4],107 nM
AAACACAAACAUGAGGAUCACCCAUGUGGCGAAAGCCUUGGGAGAAGGGCGAUUGCAAAGCAAUCGCAGGAUAUUCGUAUUGUG,apparent Kd,[1],370 nM
same,apparent Kd,[2],26.9 nM
UUUUAACAUGAGGAUCACCCAUGUGAGGAUAUCGAAAUUUAUAUUAAUAUUUAUAUAUCGAGAAGGCACAUUUU,apparent Kd,[3],113 nM
same,apparent Kd,[4],97.8 nM
UGAUACAUGAGGAUCUCCCAUGACAUGAGGAUCACCCAUGUGCAGGAUAUACGUGUGAUAAUAUAGUAGAAGGGCAGUCUAUGU,apparent Kd,[3],189 nM
same,apparent Kd,[4],248 nM
AUAUAGAUGGUCAGGAUAUGCUAGUGGUAACAGUAGCAGAAGGGACAUGAGGAUCACCCAUGUGGAUACUGCGC,apparent Kd,[3],25.4 nM
same,apparent Kd,[4],85.9 nM
GUGCGGAACCUAGGAUAUCCGGCAUGGACAGGUGGUAAGUCUCCCACAUGAGGAUCACCCAUGUAGGAGAAGGAGGAUCACGGA,apparent Kd,[3],6.46 nM
same,apparent Kd,[4],6.07 nM
AAUAUAUUAAGUGAGGAUAUCAUAGAAAAAACAUGAGGAUCACCCAUGUGGGAAACCUGGUCGGGUGAGAAGGCACUUAAUAUAU,apparent Kd,[1],992 nM
same,apparent Kd,[2],88.4 nM
